Laboratory results: ChEMBL document CHEMBL4196006, “Aryl thiosemicarbazones for the treatment of trypanosomatidic infections” (Eur J Med Chem, 2018)
The source made the active and inactive calls. No cut-off for these calls is given here.

Tests used:
[1] = Cytotoxicity against human THP1 cells assessed as viable cells at 100 uM after 72 hrs by MTT assay relative to control; format: cell-based, THP-1; details: read-out: Activity
How it was run: (§1)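 THP-1-derived macrophages exposed to compounds for 72 h, tested at 100 μM or in dose-response; viability read by MTT colorimetric assay.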

[2] = target: Aurora kinase B (Homo sapiens, UniProt Q96GD4); assay: Inhibition of recombinant full-length human aurora B kinase expressed in baculovirus system at 10 uM using MBP as substrate incubated for 45 mins by ADP-glo kinase assay; details: probe MBP
How it was run: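 Aurora B activity measured as ADP formation via coupled luciferase ADP-Glo luminescence; single-point at 10 μM, triplicate.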

[3] = Selectivity index, ratio of CC50 for human U2OS cells to EC50 for Trypanosoma cruzi amastigote form; format: toxicity; details: read-out: Ratio CC50/EC50
How it was run: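 Selectivity index = CC50 in the human host or cytotoxicity cell line divided by parasite EC50.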

[4] = system: Trypanosoma brucei; assay: Potentiation of methotrexate-induced antitrypanosomal activity against Trypanosoma brucei Lister 427 bloodstream form at 10 uM after 72 hrs by resazurin dye-based assay; format: functional
[5] = Cytotoxicity against human U2OS cells assessed as decrease in viable cells after 72 hrs by cell number count in anti-T. cruzi high content imaging assay; details: U2OS cells
[6] = system: Trypanosoma cruzi; assay: Antitrypanosomal activity against Trypanosoma cruzi amastigote form infected in human U2OS cells assessed as parasite growth inhibition at 50 uM after 72 hrs relative to control; format: functional; details: read-out: GI
How it was run: (§2)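 U2OS monolayers grown for 24 h, then infected with tissue-derived trypomastigotes of T. cruzi Y strain. Compounds were added 24 h after infection at 50 μM (single-point) or in dose-response, with 72 h exposure. Plates were fixed, stained and analysed by high-content imaging; activity was normalized to infected and non-infected controls. Means of at least two experiments; benznidazole as reference.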

[7] = system: Leishmania infantum; assay: Antileishmanial activity against Leishmania infantum amastigote form assessed as parasite growth inhibition at 50 uM after 72 hrs by steady-Glo reagent based assay relative to control; format: functional; details: read-out: GI
How it was run: (§3)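 Intramacrophage L. infantum amastigotes in THP-1-derived macrophages, tested at 50 μM or in dose-response. Plates held 72 h at 37 °C, 5% CO2. Medium was replaced by PBS, macrophages lysed, and parasites read by Steady-Glo luminescence. High-content imaging gave host cell number, infection ratio (infected/total cells) and parasites per infected cell. Values are means of at least two independent experiments.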

[8] = target: CYP3A4 (Homo sapiens, UniProt P08684); assay: Inhibition of human microsomal CYP3A4 expressed in baculovirus infected BTI-TN-5B1-4 cells at 10 uM incubated for 30 mins by luciferase assay relative to control; format: ADME
How it was run: (§4)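 CYP1A2, 2C9, 2C19, 2D6 and 3A4 in microsomes from baculovirus-infected insect cells, each with a P450-Glo luminogenic substrate. Inhibition read as loss of light; single-point at 10 μM, triplicate.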

[9] = Cytotoxicity against human 786-O cells assessed as inhibition of mitochondrial viability at 10 uM after 6 hrs by CMXRos staining based assay relative to control; format: cell-based, 786-0; details: read-out: INH
How it was run: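 Mitochondrial toxicity monitored by MitoTracker Red CMXRos uptake and high-content imaging; compound at 10 μM, triplicate.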

[10] = target: T1, Pteridine reductase, putative (Trypanosoma brucei) (UniProt Q581W1); assay: Inhibition of Trypanosoma brucei PTR1 at 50 uM using H2B as substrate in presence of NADPH by photometric analysis relative to control
T1 sequence (whole entry): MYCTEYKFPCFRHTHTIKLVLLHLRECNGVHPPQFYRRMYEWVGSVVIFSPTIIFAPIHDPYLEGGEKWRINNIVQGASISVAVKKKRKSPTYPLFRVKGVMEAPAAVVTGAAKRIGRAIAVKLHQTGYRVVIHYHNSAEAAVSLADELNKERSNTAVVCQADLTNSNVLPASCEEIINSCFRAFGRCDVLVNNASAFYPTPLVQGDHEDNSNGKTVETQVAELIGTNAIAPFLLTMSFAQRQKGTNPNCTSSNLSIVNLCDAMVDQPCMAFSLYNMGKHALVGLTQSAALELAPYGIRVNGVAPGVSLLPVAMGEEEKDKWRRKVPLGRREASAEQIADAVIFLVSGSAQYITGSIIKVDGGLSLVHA

[11] = system: Trypanosoma cruzi; assay: Antitrypanosomal activity against Trypanosoma cruzi amastigote form infected in human U2OS cells assessed as parasite growth inhibition after 72 hrs; format: functional, organism-based; how it was run: as §2
[12] = target: CYP2D6 (Homo sapiens, UniProt P10635); assay: Inhibition of human microsomal CYP2D6 expressed in baculovirus infected BTI-TN-5B1-4 cells at 10 uM incubated for 30 mins by luciferase assay relative to control; format: ADME; how it was run: as §4
[13] = system: Trypanosoma brucei; assay: Potentiation of methotrexate-induced antitrypanosomal activity against Trypanosoma brucei Lister 427 bloodstream form at 10 uM after 72 hrs by resazurin dye-based assay relative to control; format: functional
[14] = target: T2, Pteridine reductase 1 (Leishmania major) (UniProt Q01782); assay: Inhibition of Leishmania major PTR1 at 50 uM using H2B as substrate in presence of NADPH by photometric analysis relative to control
T2 sequence (whole entry): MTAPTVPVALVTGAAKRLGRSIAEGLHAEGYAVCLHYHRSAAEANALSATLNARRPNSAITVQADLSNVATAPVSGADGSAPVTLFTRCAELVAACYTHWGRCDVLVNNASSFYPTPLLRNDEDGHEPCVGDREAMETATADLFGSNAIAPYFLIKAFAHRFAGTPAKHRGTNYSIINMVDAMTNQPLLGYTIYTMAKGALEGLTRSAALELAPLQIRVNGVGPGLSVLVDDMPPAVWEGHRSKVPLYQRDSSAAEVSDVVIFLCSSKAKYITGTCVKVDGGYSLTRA

[15] = Cytotoxicity against human U2OS cells assessed as viable cells at 50 uM after 72 hrs by MTT assay relative to control; format: cell-based; details: read-out: Activity
[16] = target: T3, CYP1A2 (Homo sapiens, UniProt P05177); assay: Inhibition of human microsomal CYP1A2 expressed in baculovirus infected BTI-TN-5B1-4 cells at 10 uM incubated for 30 mins by luciferase assay relative to control; format: ADME; how it was run: as §4
T3 sequence (P05177 whole entry): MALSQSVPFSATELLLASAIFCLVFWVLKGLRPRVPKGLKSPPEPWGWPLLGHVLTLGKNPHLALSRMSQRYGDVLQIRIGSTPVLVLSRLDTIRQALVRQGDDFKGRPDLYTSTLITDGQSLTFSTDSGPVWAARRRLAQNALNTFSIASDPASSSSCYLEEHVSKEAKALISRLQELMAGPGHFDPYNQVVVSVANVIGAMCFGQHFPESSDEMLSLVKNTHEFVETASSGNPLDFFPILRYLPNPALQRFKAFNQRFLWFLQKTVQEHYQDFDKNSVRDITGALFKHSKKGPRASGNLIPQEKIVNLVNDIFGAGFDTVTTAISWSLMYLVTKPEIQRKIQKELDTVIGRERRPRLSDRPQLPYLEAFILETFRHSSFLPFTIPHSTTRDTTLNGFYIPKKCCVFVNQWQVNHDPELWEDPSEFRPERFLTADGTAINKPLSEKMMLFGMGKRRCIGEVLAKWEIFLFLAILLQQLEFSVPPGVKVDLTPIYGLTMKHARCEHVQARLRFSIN

[17] = system: Trypanosoma brucei; assay: Antitrypanosomal activity against Trypanosoma brucei Lister 427 bloodstream form after 72 hrs by SYBR Green assay; format: functional, organism-based; details: Lister 427, 72 h
[18] = system: Trypanosoma brucei; assay: Antitrypanosomal activity against Trypanosoma brucei Lister 427 bloodstream form at 10 uM after 72 hrs by resazurin dye-based assay relative to control; format: functional
[19] = target: CYP2C9 (Homo sapiens, UniProt P11712); assay: Inhibition of human microsomal CYP2C9 expressed in baculovirus infected BTI-TN-5B1-4 cells at 10 uM incubated for 30 mins by luciferase assay relative to control; format: ADME; how it was run: as §4
[20] = target: hERG (KCNH2) (Homo sapiens, UniProt Q12809); assay: Inhibition of human ERG at 10 uM incubated for 2 hrs by fluorescence polarisation assay relative to control
[21] = target: CYP2C19 (Homo sapiens, UniProt P33261); assay: Inhibition of human microsomal CYP2C19 expressed in baculovirus infected BTI-TN-5B1-4 cells at 10 uM incubated for 30 mins by luciferase assay relative to control; format: ADME; how it was run: as §4
[22] = Cytotoxicity against human A549 cells assessed as growth inhibition at 10 uM after 48 hrs by CellTiter-Glo assay relative to control; values are per cent of control; details: A549 cells
[23] = system: Trypanosoma brucei; assay: Antitrypanosomal activity against Trypanosoma brucei Lister 427 bloodstream form assessed as parasite growth inhibition at 50 uM after 72 hrs by SYBR Green assay relative to control; format: functional; details: for inhibition of growth at 50 µM: Lister 427, 72 h, read-out: GI
[24] = Cytotoxicity against human WI38 cells assessed as growth inhibition at 10 uM after 48 hrs by CellTiter-Glo assay relative to control; values are per cent of control; details: WI38 cells
[25] = system: Leishmania infantum; assay: Antileishmanial activity against Leishmania infantum amastigote form; format: functional, organism-based; how it was run: as §3
[26] = target: Cytochrome P450 2C9 (Homo sapiens, UniProt P11712); assay: Inhibition of human microsomal CYP2C9 expressed in baculovirus infected BTI-TN-5B1-4 cells incubated for 30 mins by luciferase assay
[27] = Cytotoxicity against human THP1 cells assessed as decrease in viable cells after 72 hrs by MTT assay; format: cell-based, THP-1; details: THP1 cells; how it was run: as §1
[28] = system: Leishmania infantum; assay: Antileishmanial activity against Leishmania infantum amastigote form after 72 hrs by steady-Glo reagent based assay; format: functional, organism-based; how it was run: as §3

Sequence of CYP2D6 (P10635 whole entry): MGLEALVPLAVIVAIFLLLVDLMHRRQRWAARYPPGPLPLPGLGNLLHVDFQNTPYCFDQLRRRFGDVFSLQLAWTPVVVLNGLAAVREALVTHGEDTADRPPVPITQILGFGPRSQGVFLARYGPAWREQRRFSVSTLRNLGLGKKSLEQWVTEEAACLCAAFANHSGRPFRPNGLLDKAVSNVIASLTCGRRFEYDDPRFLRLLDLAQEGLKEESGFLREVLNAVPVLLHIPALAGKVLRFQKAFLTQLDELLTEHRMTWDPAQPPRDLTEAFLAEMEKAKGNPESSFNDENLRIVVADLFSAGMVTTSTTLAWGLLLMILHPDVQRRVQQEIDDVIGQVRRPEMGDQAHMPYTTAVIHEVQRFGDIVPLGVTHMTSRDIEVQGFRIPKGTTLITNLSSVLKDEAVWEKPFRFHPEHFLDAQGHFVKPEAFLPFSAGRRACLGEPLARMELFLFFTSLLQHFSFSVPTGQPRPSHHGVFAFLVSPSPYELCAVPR
Sequence of Aurora kinase B (Q96GD4 whole entry): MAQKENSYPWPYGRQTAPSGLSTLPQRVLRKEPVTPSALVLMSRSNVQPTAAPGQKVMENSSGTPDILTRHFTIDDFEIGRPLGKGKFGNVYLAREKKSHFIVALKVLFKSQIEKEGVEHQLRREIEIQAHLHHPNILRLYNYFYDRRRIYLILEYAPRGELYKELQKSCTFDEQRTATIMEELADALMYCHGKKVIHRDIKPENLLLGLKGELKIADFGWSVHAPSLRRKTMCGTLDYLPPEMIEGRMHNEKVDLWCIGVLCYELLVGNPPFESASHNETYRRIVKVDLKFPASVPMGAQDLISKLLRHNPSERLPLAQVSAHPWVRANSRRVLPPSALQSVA
Sequence of CYP3A4 (P08684 whole entry): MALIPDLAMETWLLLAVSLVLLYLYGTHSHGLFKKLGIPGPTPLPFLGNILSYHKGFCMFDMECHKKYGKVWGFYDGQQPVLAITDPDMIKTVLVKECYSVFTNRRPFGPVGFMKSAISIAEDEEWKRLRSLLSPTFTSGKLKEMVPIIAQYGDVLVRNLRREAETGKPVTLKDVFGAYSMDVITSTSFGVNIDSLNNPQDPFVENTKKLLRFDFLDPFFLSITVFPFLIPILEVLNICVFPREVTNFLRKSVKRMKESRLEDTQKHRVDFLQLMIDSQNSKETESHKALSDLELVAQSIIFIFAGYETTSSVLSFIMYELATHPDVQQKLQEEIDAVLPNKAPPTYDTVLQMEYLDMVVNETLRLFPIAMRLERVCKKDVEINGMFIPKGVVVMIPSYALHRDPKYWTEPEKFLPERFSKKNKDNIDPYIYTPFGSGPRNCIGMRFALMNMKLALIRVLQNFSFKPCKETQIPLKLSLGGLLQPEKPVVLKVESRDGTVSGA
Sequence of hERG (KCNH2) (Q12809 whole entry): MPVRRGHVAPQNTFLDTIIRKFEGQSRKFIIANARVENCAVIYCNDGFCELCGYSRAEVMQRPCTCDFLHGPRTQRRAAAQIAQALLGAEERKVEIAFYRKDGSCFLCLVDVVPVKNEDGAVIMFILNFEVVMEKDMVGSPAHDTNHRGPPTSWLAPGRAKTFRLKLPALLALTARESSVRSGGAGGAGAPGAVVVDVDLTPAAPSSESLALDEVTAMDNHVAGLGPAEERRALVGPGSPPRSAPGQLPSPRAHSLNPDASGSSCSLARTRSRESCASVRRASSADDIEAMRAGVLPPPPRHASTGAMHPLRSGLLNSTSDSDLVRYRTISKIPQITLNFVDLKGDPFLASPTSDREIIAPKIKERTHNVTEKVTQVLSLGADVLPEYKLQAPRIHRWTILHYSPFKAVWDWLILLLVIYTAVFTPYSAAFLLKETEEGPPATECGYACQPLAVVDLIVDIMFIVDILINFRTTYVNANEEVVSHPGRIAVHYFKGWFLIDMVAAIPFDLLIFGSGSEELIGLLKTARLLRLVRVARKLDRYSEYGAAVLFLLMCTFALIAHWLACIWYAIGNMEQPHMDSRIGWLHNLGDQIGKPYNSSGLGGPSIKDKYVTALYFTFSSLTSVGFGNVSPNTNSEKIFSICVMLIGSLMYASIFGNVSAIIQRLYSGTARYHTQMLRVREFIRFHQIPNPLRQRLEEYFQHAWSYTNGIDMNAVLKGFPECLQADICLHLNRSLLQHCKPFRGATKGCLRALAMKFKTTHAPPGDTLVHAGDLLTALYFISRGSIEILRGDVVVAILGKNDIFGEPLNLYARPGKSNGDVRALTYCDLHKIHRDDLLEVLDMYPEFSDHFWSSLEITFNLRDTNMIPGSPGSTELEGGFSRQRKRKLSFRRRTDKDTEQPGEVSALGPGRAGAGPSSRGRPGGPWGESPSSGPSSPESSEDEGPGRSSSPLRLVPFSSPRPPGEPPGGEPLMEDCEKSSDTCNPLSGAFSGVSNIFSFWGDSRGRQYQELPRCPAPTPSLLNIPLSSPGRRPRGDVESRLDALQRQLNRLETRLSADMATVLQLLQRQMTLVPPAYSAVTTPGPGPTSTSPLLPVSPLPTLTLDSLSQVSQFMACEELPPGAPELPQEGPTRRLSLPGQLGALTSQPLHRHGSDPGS
Sequence of CYP2C19 (P33261 whole entry): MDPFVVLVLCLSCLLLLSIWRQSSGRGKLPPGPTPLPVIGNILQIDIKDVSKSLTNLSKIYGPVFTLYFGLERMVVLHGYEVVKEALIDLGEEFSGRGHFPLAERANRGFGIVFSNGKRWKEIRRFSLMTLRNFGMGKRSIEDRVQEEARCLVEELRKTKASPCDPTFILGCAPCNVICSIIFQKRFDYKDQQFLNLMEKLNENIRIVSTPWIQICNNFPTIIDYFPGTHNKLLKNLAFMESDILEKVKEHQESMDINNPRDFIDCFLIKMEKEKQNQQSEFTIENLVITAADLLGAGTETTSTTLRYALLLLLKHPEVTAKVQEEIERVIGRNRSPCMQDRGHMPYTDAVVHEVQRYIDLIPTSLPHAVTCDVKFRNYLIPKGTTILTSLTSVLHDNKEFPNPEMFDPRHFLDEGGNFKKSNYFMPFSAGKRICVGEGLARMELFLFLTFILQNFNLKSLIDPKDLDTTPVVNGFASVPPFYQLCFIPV
Sequence of CYP2C9 (P11712 whole entry): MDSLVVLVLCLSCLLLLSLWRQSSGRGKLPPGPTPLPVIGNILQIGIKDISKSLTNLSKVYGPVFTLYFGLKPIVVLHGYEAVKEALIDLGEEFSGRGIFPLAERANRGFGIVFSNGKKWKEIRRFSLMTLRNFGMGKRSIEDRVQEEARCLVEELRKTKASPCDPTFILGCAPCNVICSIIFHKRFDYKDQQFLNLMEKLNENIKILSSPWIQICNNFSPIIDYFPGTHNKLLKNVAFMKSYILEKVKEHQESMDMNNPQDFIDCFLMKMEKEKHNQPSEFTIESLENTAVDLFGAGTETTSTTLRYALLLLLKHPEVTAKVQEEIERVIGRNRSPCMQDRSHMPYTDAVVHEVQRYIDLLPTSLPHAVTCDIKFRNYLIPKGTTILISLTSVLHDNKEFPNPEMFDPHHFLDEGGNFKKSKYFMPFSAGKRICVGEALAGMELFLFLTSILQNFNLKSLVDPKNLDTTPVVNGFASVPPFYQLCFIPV
Sequence of Cytochrome P450 2C9 (P11712 whole entry): as above

inhibition at 0.75 h, 10 µM [2] [%]	inhibition at 0.5 h, 10 µM [8] [%]	inhibition [10] [%]	EC50 [11] [µM]	inhibition at 0.5 h, 10 µM [12] [%]	inhibition [14] [%]	inhibition at 0.5 h, 10 µM [16] [%]	inhibition at 0.5 h, 10 µM [19] [%]	inhibition at 0.5 h, 10 µM [21] [%]	SMILES	viability at 72 h, 100 µM [1] [%]	selectivity ratio [3]	PF [4]	CC50 at 72 h [5] [µM]	inhibition of growth at 50 µM [6] [%]	inhibition of growth at 50 µM [7] [%]	cytotoxicity at 6 h, 10 µM [9] [%]	Activity [13] [%]	viability at 72 h, 50 µM [15] [%]	Activity [18] [%]	inhibition at 2 h, 10 µM [20] [%]	further results
-5.47	-13.1	8.92	1.59	3.17	9.09	18.3	9.11	-36.7	NC(=S)N/N=C/C=C/c1ccccc1	44.1	> 1	2.37	> 44	94.6	45.9	-2.97	84.5	76.1	11.33	7.23	EC50 [17]: 16.9 µM; cell growth (% of control) at 48 h, 10 µM [22]: 129%; inhibition of growth at 50 µM [23]: 91.7%; cell growth (% of control) at 48 h, 10 µM [24]: 82.8%
-8.76	-12.2	3.99	1.87	-43.1	14.8	-0.31	-12.2	-43.2	NC(=S)N/N=C/c1ccco1	92.9	> 1	0.87	> 44	93.6	26.9	-4.4	24	112	3.33	-7.97	cell growth (% of control) at 48 h, 10 µM [22]: 124%; growth inhibition (GI) [23]: inactive; cell growth (% of control) at 48 h, 10 µM [24]: 106%

Continued, compound first:

SMILES	inhibition at 0.75 h, 10 µM [2] [%]	inhibition at 0.5 h, 10 µM [8] [%]	inhibition [10] [%]	EC50 [11] [µM]	inhibition at 0.5 h, 10 µM [12] [%]	inhibition [14] [%]	inhibition at 0.5 h, 10 µM [16] [%]	inhibition at 0.5 h, 10 µM [19] [%]	inhibition at 0.5 h, 10 µM [21] [%]	viability at 72 h, 100 µM [1] [%]	selectivity ratio [3]	PF [4]	CC50 at 72 h [5] [µM]	inhibition of growth at 50 µM [6] [%]	inhibition of growth at 50 µM [7] [%]	cytotoxicity at 6 h, 10 µM [9] [%]	Activity [13] [%]	viability at 72 h, 50 µM [15] [%]	Activity [18] [%]	inhibition at 2 h, 10 µM [20] [%]	further results
CSc1ccc(/C=N/NC(N)=S)cc1	-12.2	-15.9	9.49	2.58 to 29.5	35.9	11.2	27	12.4	-38.2	35.7	> 17	2.24	> 44	89.3	34.1	-10.8	88.67	42.7	15.33	-2.87	EC50 [17]: 44.4 µM; cell growth (% of control) at 48 h, 10 µM [22]: 136%; inhibition of growth at 50 µM [23]: 82.6%; cell growth (% of control) at 48 h, 10 µM [24]: 107%
CCCCCCCCCCCCCCCCOP(=O)([O-])OCC[N+](C)(C)C [MILTEFOSINE]													11.5								EC50 [25]: 1.29 µM; IC50 [26]: > 100 µM; CC50 at 72 h [27]: 15 µM; EC50 [28]: 2.51 to 2.8 µM
N=C(N)c1ccc(OCCCCCOc2ccc(C(=N)N)cc2)cc1 [PENTAMIDINE]																					CC50 at 72 h [27]: 10 µM
C[C@@H]1[C@H](O)[C@@H](C)/C=C/C=C/C=C/C=C/C=C/C=C/C=C/[C@H](O[C@@H]2O[C@H](C)[C@@H](O)[C@H](N)[C@@H]2O)C[C@@H]2O[C@](O)(C[C@@H](O)C[C@@H](O)[C@H](O)CC[C@@H](O)C[C@@H](O)CC(=O)O[C@H]1C)C[C@H](O)[C@H]2C(=O)O [AMPHOTERICIN B]																					EC50 [25]: 1.14 µM; IC50 [26]: > 100 µM; CC50 at 72 h [27]: 16.9 µM; EC50 [28]: 0.2 µM
